Data set [1] is described as follows: Plasma protein binding in mouse at 2 uM incubated for 4 to 24 hrs by equilibrium dialysis method. The settings on record: time 4-24 hrs, read-out: PPB. Format: ADME, cell-free. In outline:
(§1)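 Rapid equilibrium dialysis in mouse, rat, dog, monkey or human plasma for 4 or 24 h at 2 μM.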

Data set [2] in a line: Plasma protein binding in dog at 2 uM incubated for 4 to 24 hrs by equilibrium dialysis method. In kind it is ADME, cell-free, Canis lupus familiaris. The settings on record: time 4-24 hrs, read-out: PPB (converted). The method, boiled down:
as §1

The target in data set [3] is Solute carrier family 22 member 6 (Homo sapiens, UniProt Q4U2R8). Description: Inhibition of OAT1 (unknown origin) transfected in HEK293 cells. Format: cell-based. The method, boiled down:
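HEK-293 cells transfected with the uptake transporter; uptake of known probe substrates measured with test compound at eight concentrations (0.0229–50.0 μM or 0.0457–100 μM); inhibition at each concentration used to calculate IC50.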

Data set [4] relates to Hepatitis B virus. Description: Antiviral activity against HBV genotype D infected in human HepG2.117 cells assessed as decrease in HBV DNA production in presence of 40 percent human serum by qPCR analysis. In kind it is functional, organism-based. The method, boiled down:
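HepG2.117 cells (integrated genotype D HBV genome, Tet-off promoter; kept in 1 μg/mL doxycycline) were seeded at 20,000 cells/well and given serial compound dilutions (2% DMSO) for 3 days at 37 °C. Lysates were taken in 0.33% NP40. Intracellular HBV DNA was quantified by qPCR and EC50/EC90 derived. For serum shift, 40% human serum was present during incubation. Mean ± SEM, n=3 (serum) or 13.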
In general terms: Real-time PCR tracks product formation cycle by cycle.

Data set [5] is described as follows: Apparent permeability across apical to basal side in human Caco-2 cells at 1 uM incubated for 1 hr. In kind it is ADME, cell-based. The method, boiled down: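 Bidirectional transport across Caco-2 cells in HBSS, pH 7.4, 0.1% final DMSO. Compound was tested at 1 or 2 μM for 1 h at 37 °C, 5% CO2. Apical and basal samples gave apparent permeability A→B and B→A, and the efflux ratio.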

Data set [6] in a line: Plasma protein binding in dog at 1 uM incubated for 4 to 24 hrs by equilibrium dialysis method. Format: ADME, cell-free, Canis lupus familiaris. To be noted: time 4-24 hrs, read-out: PPB (converted). The method, boiled down:
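Rapid equilibrium dialysis in mouse, rat, dog, monkey or human plasma for 4 or 24 h; test concentrations 1, […].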
(In general: Equilibrium dialysis compares concentrations on both sides of a semipermeable membrane.)

Data set [7] in a line: Ratio of drug concentration in blood to plasma in Cynomolgous monkey at 5 uM incubated for 60 mins. To be noted: cynomolgus monkey. Format: ADME, cell-free, Macaca fascicularis. The method, boiled down:
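Compound at 5 μM in whole blood of each species, 37 ± 1 °C for 60 min; blood-to-plasma ratio and red blood cell partitioning determined.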

Data set [8] is described as follows: Clearance in C57BL/6J mouse at 1 mg/kg, iv by LC-MS/MS analysis. To be noted: in vivo. In kind it is ADME, organism-based. In outline:
(§2)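 Single dose to fasted male C57BL6 mice, Sprague-Dawley rats, beagle dogs and cynomolgus monkeys, either IV at 1 mg/kg or PO as a solution at 5 mg/kg, in 80% PEG 400 in water. Plasma concentrations were measured by LC-MS/MS. PK parameters come from noncompartmental analysis using nominal doses and nominal sampling times.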

Data set [9] can be described thus: Half life in C57BL/6J mouse at 1 mg/kg, iv by LC-MS/MS analysis. Format: ADME, organism-based. To be noted: in vivo. The method, boiled down:
as §2

Data set [10] can be described thus: Tmax in Sprague-Dawley rat at 5 mg/kg, po by LC-MS/MS analysis. In kind it is ADME, organism-based. To be noted: in vivo. In outline:
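Fasted males (C57BL6 mice, Sprague−Dawley rats, beagle dogs, cynomolgus monkeys) given a single oral solution dose of 5 mg/kg in 80% PEG 400 in water. Plasma sampled over time, analysed by LC-MS/MS. Noncompartmental analysis used nominal doses and nominal sampling times.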

A short description of data set [11]: Cmax in Beagle dog at 5 mg/kg, po by LC-MS/MS analysis. In kind it is ADME, organism-based, Canis lupus familiaris. To be noted: in vivo. The method, boiled down:
as §2

Data set [12] is described as follows: AUC (infinity) in Cynomolgous monkey at 5 mg/kg, po by LC-MS/MS analysis. In kind it is ADME, organism-based, Macaca fascicularis. To be noted: cynomolgus monkey, in vivo. The method, boiled down:
as §2

Data set [13] can be described thus: Half life in Cynomolgous monkey at 5 mg/kg, po by LC-MS/MS analysis. Format: ADME, organism-based, Macaca fascicularis. To be noted: cynomolgus monkey, in vivo. In outline:
as §2

The subject of data set [14] is Hepatitis B virus. Description: Antiviral activity against AAV-Hepatitis B virus infected in C57BL/6 mouse assessed as reduction in baseline HBV DNA production at 15 to 50 mg/kg, po qd for 56 days followed by induction of compound washout period measured after 7 days. In kind it is functional, organism-based. To be noted: dose 15-50 mg/kg, time 63.0 day.
The test system of data set [15] is Mus musculus. Description: Effect on HBsAg level in C57BL/6 mouse infected with AAV-Hepatitis B virus at 15 to 50 mg/kg, po qd for 56 days followed by induction of compound washout period for 14 days. To be noted: dose 15-50 mg/kg, time 70.0 day. In kind it is functional, organism-based.
Data set [16] concerns Mus musculus. Description: Effect on HBeAg level in C57BL/6 mouse infected with AAV-Hepatitis B virus at 15 to 50 mg/kg, po qd for 56 days followed by induction of compound washout period for 14 days. In kind it is functional, organism-based. The settings on record: dose 15-50 mg/kg, time 70.0 day.
A short description of data set [17]: Toxicity in C57BL/6 mouse infected with AAV-Hepatitis B virus assessed as change in ALT level at 15 to 50 mg/kg, po qd for 56 days followed by induction of compound washout period for 14 days. Format: organism-based. To be noted: in vivo, 1680 h, dose 15-50 mg/kg, time 70 day.
The subject of data set [18] is Mus musculus. Description: Effect on HBsAg level in C57BL/6 mouse infected with AAV-Hepatitis B virus at 15 mg/kg, po bid for 56 days followed by induction of compound washout period for 14 days. Format: functional, organism-based. To be noted: time 70.0 day.
Data set [19] in a line: Toxicity in C57BL/6 mouse infected with AAV-Hepatitis B virus assessed as change in ALT level at 15 mg/kg, po bid for 56 days followed by induction of compound washout period for 14 days. In kind it is organism-based. To be noted: in vivo, 1680 h, time 70 day.
The next data set deals with T1, Cytochrome P450 2B6 (Homo sapiens, UniProt P20813).
T1 sequence (P20813 whole entry): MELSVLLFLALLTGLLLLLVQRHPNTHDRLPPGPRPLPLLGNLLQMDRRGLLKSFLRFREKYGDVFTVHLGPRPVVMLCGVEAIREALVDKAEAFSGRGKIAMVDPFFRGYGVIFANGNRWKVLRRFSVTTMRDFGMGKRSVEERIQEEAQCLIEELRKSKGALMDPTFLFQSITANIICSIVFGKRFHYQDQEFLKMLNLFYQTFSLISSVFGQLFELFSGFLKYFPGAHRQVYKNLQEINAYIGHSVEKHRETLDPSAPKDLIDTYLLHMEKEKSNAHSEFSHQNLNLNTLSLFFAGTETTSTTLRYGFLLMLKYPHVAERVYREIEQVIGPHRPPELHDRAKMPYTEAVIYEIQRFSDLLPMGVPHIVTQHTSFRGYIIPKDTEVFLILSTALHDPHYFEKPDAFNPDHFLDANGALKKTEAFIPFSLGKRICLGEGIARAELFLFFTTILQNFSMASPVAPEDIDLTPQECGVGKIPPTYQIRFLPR
Description: Induction of CYP2B6 (unknown origin) in human hepatocytes upto 30 uM. Format: ADME, cell-based, Hepatocyte.

The target in a further data set is Bile salt export pump (Homo sapiens, UniProt O95342). Description: Inhibition of BSEP (unknown origin) transfected in HEK293 cells. Format: cell-based.
Data set [20] has as its target Multidrug and toxin extrusion protein 2 (Homo sapiens, UniProt Q86VL8). Description: Inhibition of MATE2 (unknown origin) transfected in HEK293 cells. Format: cell-based.
Data set [21] in a line: Effect on mitochondrial biogenesis in human HepG2 cells upto 10 uM. Format: toxicity, cell-based. The settings on record: hepg2, 10 µM.
Data set [22] in a line: Effect on differentiation of human HPC cells upto 10 uM. Format: toxicity, cell-based.

Structures are written as SMILES. Activity calls are given as the source filed them.

Chain of Multidrug and toxin extrusion protein 2 (Q86VL8 whole entry): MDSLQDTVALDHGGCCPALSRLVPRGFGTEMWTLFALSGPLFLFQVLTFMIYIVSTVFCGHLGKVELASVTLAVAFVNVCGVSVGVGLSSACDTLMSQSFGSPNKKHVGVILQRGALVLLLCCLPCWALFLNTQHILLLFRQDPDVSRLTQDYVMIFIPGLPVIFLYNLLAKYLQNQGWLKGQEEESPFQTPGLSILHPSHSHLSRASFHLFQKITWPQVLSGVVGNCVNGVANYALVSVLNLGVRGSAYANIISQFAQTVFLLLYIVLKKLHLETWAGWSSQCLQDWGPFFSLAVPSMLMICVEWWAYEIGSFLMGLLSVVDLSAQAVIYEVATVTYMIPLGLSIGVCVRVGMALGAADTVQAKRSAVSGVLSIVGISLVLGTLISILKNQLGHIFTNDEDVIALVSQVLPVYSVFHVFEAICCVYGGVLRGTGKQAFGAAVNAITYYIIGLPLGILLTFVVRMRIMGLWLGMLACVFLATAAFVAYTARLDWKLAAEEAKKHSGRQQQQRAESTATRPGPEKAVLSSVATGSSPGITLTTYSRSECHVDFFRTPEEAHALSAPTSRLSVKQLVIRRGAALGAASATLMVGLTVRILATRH
Chain of Solute carrier family 22 member 6 (Q4U2R8 whole entry): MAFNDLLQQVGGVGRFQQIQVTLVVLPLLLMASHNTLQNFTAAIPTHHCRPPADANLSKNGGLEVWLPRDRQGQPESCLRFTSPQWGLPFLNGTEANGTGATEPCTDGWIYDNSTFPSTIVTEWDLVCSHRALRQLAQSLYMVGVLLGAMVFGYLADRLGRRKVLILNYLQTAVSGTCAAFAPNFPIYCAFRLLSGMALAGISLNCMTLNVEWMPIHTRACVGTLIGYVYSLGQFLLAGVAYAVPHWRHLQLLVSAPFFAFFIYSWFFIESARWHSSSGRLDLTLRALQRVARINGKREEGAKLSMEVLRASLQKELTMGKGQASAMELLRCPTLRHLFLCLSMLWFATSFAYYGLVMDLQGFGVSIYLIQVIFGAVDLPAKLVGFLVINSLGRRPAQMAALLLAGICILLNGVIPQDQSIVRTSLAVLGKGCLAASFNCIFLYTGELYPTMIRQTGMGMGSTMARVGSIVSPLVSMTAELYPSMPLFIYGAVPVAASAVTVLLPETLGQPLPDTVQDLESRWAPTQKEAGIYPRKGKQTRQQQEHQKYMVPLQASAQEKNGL
Chain of Bile salt export pump (O95342 whole entry): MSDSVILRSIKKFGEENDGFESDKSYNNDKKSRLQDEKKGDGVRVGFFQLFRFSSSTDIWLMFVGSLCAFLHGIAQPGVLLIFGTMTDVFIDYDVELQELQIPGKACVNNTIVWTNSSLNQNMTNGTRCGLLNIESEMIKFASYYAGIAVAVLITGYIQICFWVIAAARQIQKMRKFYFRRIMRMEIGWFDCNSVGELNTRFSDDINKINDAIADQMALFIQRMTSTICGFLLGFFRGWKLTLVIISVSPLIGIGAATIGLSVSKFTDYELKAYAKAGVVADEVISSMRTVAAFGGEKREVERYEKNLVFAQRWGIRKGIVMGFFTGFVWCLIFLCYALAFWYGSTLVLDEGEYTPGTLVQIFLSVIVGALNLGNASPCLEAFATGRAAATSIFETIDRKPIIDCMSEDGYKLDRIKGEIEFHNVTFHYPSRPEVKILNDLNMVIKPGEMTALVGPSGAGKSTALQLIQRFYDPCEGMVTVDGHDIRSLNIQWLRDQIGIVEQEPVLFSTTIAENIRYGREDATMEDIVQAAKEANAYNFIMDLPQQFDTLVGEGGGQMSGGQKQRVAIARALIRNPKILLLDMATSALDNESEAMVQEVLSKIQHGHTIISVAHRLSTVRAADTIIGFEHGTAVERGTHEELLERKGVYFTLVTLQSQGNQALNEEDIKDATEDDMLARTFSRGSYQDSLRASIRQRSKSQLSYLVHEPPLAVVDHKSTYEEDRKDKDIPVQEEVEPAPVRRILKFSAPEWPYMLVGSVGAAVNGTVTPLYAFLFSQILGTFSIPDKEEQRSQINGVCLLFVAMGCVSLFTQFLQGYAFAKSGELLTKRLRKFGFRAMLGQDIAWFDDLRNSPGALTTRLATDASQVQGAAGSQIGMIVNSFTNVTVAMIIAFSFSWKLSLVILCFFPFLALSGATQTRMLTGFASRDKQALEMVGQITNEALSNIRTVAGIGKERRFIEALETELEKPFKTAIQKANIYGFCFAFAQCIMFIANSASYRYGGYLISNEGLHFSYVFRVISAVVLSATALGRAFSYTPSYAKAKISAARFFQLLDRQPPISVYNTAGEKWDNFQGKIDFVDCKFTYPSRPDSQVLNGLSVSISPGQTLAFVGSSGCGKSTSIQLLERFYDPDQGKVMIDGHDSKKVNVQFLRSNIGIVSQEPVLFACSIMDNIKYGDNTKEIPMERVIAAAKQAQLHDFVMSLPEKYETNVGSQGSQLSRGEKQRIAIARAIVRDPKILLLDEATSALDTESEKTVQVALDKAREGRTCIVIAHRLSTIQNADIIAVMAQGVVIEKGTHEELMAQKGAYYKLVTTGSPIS

For `C#CC1(N(COP(=O)([O-])[O-])C(=O)C(=O)c2c(C)c(C(=O)Nc3ccc(F)c(C#N)c3)n(C)c2C)COC1.[Na+].[Na+]`, the fraction unbound at 2 µM is 0.0913 in [1] and 0.179 in data set [2]. Besides, in data set [3], the IC50 was determined as 10.8 µM.

In the case of `C#CC1(NC(=O)C(=O)c2c(C)c(C(=O)Nc3ccc(F)c(C#N)c3)n(C)c2C)COC1`, the concentration for a half-maximal effect (EC50) in the data set on Hepatitis B virus [4] was 0.00748 µM. In addition, in data set [5], the apparent permeability from apical to basolateral (Papp A→B) at 1 h, 1 µM amounted to 1.8 ×10⁻⁶ cm/s. Besides, in [6], the fraction unbound at 1 µM is 0.286. In [7], the blood plasma ratio at 1 h, 5 µM came to 0.83. Besides, the clearance in [8] turned out to be 12 mL/min/kg. Moreover, the half-life is 1.37 h in data set [9] and 14.4 h in data set [13]. Also, the time of peak concentration (Tmax) in [10] is 1.67 h. Moreover, the Cmax in data set [11] was 1900 ng/mL. In data set [12], this compound had an AUC(0-inf) of 2190 ng·h/mL. Further, the outcome in the data set on Hepatitis B virus [14], with Mus musculus [15], with Mus musculus [16] and in the data set with Mus musculus [18] was inactive. Further, the Activity result in data set [17] is given as “Non-toxic”; in data set [19], “Non-toxic”; at Cytochrome P450 2B6, “Not_active”; in data set [21], “Non-toxic”; in data set [22], “Non-toxic”. Further, the IC50 (on Bile salt export pump; in [20]) was > 11.8 µM each time.

The term IC50 denotes the concentration that inhibits the measured activity by half. The EC50 is the midpoint of the concentration-response curve. What is called Papp A→B is the apparent permeability from the apical to the basolateral side of a cell layer. As a reminder, the clearance is the volume of plasma or blood freed of the substance per unit of time. Broadly, the half-life is the time needed for the level to fall by half in the phase considered. The Tmax is the time from dosing to the highest level. One may read the Cmax as the highest concentration seen after dosing. For orientation: AUC(0-inf) means total exposure, with the tail of the curve extrapolated.
